Active and inactive are the calls of the source. No cut-off for these calls is given here.
Key:
[Chlorella] fusca = Antialgal activity against Chlorella fusca at 50 ug/disk; type: functional; conditions: Scenedesmus fuscus; for zone of inhibition at 50 µg/disc: read-out: IZ
Summary of the method: (§1)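 Agar diffusion assay: 50 µg of compound applied per filter disk on seeded agar. The read-out is the inhibition zone, measured in mm from the edge of the filter disk.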

Priestia megaterium = assay: Antibacterial activity against Bacillus megaterium at 50 ug/disk; type: functional; conditions: for zone of inhibition at 50 µg/disc: read-out: IZ; summary of the method: as §1
Mycotypha microspora = assay: Antifungal activity against Mycotypha microspora at 50 ug/disk; type: functional; summary of the method: as §1
[1] = target: Human immunodeficiency virus type 1 reverse transcriptase (Human immunodeficiency virus 1) (UniProt Q72547); assay: Inhibition of HIV1 RT
[2] = tested on: Aspergillus pseudoglaucus; assay: Antifungal activity against Eurotium repens at 50 ug/disk; type: functional; conditions: for zone of inhibition at 50 µg/disc: read-out: IZ; summary of the method: as §1
[3] = target: Tyrosine-protein kinase Lck (Homo sapiens, UniProt P06239); assay: Inhibition of tyrosine kinase p56-lck
Microbotryum violaceum = assay: Antifungal activity against Ustilago violacea at 50 ug/disk; type: functional; summary of the method: as §1
Fusarium oxysporum = assay: Antifungal activity against Fusarium oxysporum at 50 ug/disk; type: functional; summary of the method: as §1
Escherichia coli = assay: Antibacterial activity against Escherichia coli at 50 ug/disk; type: functional; conditions: for zone of inhibition at 50 µg/disc: read-out: IZ; summary of the method: as §1

Activity [1] | IC50 [3] [µM] | Activity [3] | Structure (SMILES) | zone of inhibition at 50 µg/disc ([Chlorella] fusca) [mm] | zone of inhibition at 50 µg/disc (Priestia megaterium) [mm] | Activity (Mycotypha microspora) | Activity [2] | Activity (Microbotryum violaceum) | Activity (Fusarium oxysporum) | zone of inhibition at 50 µg/disc (Escherichia coli) [mm] | Activity ([Chlorella] fusca) | Activity (Priestia megaterium) | zone of inhibition at 50 µg/disc [2] [mm] | Activity (Escherichia coli) | zone of inhibition at 50 µg/disc (Mycotypha microspora; read-out: IZ) [mm] | zone of inhibition at 50 µg/disc (Microbotryum violaceum; read-out: IZ) [mm] | zone of inhibition at 50 µg/disc (Fusarium oxysporum; read-out: IZ) [mm]
inactive | 208 | – | COc1cc(C)c(O)c(C[C@]2(C)[C@H]3CCC(=C(C)C)[C@@H](CCC(=O)O)[C@]3(C)CC[C@H]2C)c1 [ATOMARIC ACID] | 5 | 1 | inactive | inactive | inactive | inactive | 1 | – | – | – | – | – | – | –
– | – | – | CCOC(=O)c1ccccc1C(=O)OCC [DIETHYL PHTHALATE] | 13 | 10 | – | – | – | – | – | – | – | – | – | – | – | –
inactive | – | inactive | Cc1cc(O)cc2c1O[C@@]1(C)CC[C@@H]3[C@@]4(C)CC[C@H](O)C(C)(C)[C@@H]4CC[C@@]3(C)[C@@H]1C2 [TAONDIOL] | – | – | – | – | – | – | – | inactive | inactive | 2 | inactive | – | – | –
inactive | 187 | – | CC1=CC(=O)C=C(C[C@]2(C)[C@H]3CCC(=C(C)C)[C@@H](CCC(=O)O)[C@]3(C)CC[C@H]2C)C1=O [STYPOQUINONIC ACID] | – | 1 | inactive | inactive | inactive | inactive | 1 | inactive | – | – | – | – | – | –
– | – | – | Clc1ccc(COC(Cn2ccnc2)c2ccc(Cl)cc2Cl)c(Cl)c1 (stereo unspecified) [MICONAZOLE] | 4 | – | – | – | – | – | – | – | – | 20 | – | 5 | 32 | 3

From ChEMBL document CHEMBL1144062, “A new tyrosine kinase inhibitor from the marine brown alga Stypopodium zonale” (J Nat Prod, 1999)
